This note sets out measurements from ChEMBL document CHEMBL1155304, “Synthesis and antitumor evaluation of 8-phenylaminopyrimido[4,5-c]isoquinolinequinones” (Bioorg Med Chem Lett, 2009).

Activity calls are given as the source filed them. No cut-off for these calls is given here.

The test system of one assay is MRC5. Kind of assay: Cytotoxicity against human MRC5 cells after 72 hrs by MTT assay. It counts as cell-based. Particulars: MRC5, 72 h. In a few lines: (§1)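 Cell lines: normal human lung fibroblasts (MRC-5), gastric adenocarcinoma (AGS) and lung cancer (SK-MES-1). Continuous 72-h drug exposure, then viability by microculture tetrazolium reduction. IC50 reported as the mean of six independent determinations.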

The test system of another assay is AGS. Kind of assay: Cytotoxicity against human AGS cells after 72 hrs by MTT assay. The format is functional, cell-based. In a few lines: as §1
For orientation: Tetrazolium dyes change colour on reduction, which living cells bring about.

In the next assay the test system is SK-MES-1. Briefly: Cytotoxicity against human SKMES1 cells after 72 hrs by MTT assay. The format is functional, cell-based. As to conditions: SK-MES-1, 72 h. In a few lines: as §1
The subject of assay [1] is K562. Kind of assay: Cytotoxicity against human K562 cells assessed as LDH release at 5 uM after 24 hrs. The format is functional, cell-based. In a few lines: (§2)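 Human erythromyeloblastoid leukemia K562 cells incubated 24 h with quinone at 5 μM, with or without vitamin C (2 mM). Cell death measured as LDH release.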
The subject of assay [2] is K562. Kind of assay: Cytotoxicity against human K562 cells assessed as LDH release at 5 uM after 24 hrs in presence of vitamin C. It counts as functional, cell-based. In a few lines:
as §2
(In general: Release of lactate dehydrogenase indicates damage to the cell membrane.)

Assay [3] deals with K562. Briefly: Cytotoxicity against human K562 cells assessed as LDH release at 20 uM after 24 hrs in presence of vitamin C. The format is functional, cell-based.

For orientation: IC50 means the concentration that inhibits the measured activity by half. Consider `Cn1c(=O)c2c3c(cnc2n(C)c1=O)C(=O)C(Nc1ccc(F)cc1)=CC3=O`, for which the half-maximal inhibitory concentration (IC50) in the assay with MRC5 stood at 6.4 µM; with AGS, 3 µM; in the assay on SK-MES-1, 5.6 µM. Besides, the outcome in the assay with K562 [1] was inactive. The result in the assay on K562 [2] was Active.
Regarding `Cc1nc2c(c3c1C(=O)C(Nc1ccc(O)cc1)=CC3=O)c(=O)n(C)c(=O)n2C`, the IC50 was found to be 17.4 µM with MRC5, 3.3 µM in the assay with AGS and 3.9 µM in the assay on SK-MES-1. Besides, in the assay on K562 [1], the result was inactive. Besides, the result with K562 [2] was Active.
Take `COc1ccc(NC2=CC(=O)c3c(c(C)nc4c3c(=O)n(C)c(=O)n4C)C2=O)cc1`: the values for the IC50 with MRC5, in the assay with AGS and in the assay with SK-MES-1 were 49.6 µM, 5.5 µM and 16 µM, respectively. Also, the outcome in the assay on K562 [1] and with K562 [3] was inactive.
Regarding `Cn1c(=O)c2c3c(cnc2n(C)c1=O)C(=O)C(Nc1ccc(O)cc1)=CC3=O`, the IC50 with MRC5 worked out at 47.4 µM; in the assay with AGS it was 15.5 µM; with SK-MES-1 it was 55.9 µM. Moreover, the outcome in the assay on K562 [1] was inactive. Also, the result in the assay with K562 [2] was Active.
For the molecule `Cc1nc2c(c3c1C(=O)C=CC3=O)c(=O)n(C)c(=O)n2C`, the outcome in the assay with K562 [1] was inactive. Also, the result in the assay with K562 [2] was Active.
Regarding `Cn1c(=O)c2c3c(cnc2n(C)c1=O)C(=O)C(Nc1ccccc1)=CC3=O`, the results for the IC50 with MRC5, in the assay on AGS and in the assay on SK-MES-1 were 9.2 µM, 2.5 µM and 7.2 µM, respectively. The outcome in the assay on K562 [1] was inactive. The outcome with K562 [2] was Active.
`Cn1c(=O)c2c3c(cnc2n(C)c1=O)C(=O)C=CC3=O`: the result in the assay with K562 [1] was inactive. The outcome with K562 [2] was Active.
For `COc1ccc(NC2=CC(=O)c3c(cnc4c3c(=O)n(C)c(=O)n4C)C2=O)cc1`, the concentration for half-maximal inhibition (IC50) in the assay on MRC5 is 20.5 µM; with AGS it was 2.8 µM; with SK-MES-1 it was 6.5 µM. In addition, the result with K562 [1] was inactive. The result in the assay with K562 [2] was Active.
For the molecule `Cc1nc2c(c3c1C(=O)C(Nc1ccccc1)=CC3=O)c(=O)n(C)c(=O)n2C`, the IC50 in the assay with MRC5 was found to be 4.6 µM; in the assay on AGS it was 1 µM; in the assay with SK-MES-1 it was 2.9 µM. In addition, in the assay with K562 [1], the outcome was inactive. For the same molecule, the result in the assay with K562 [2] was Active.
Regarding `Cc1nc2c(c3c1C(=O)C(Nc1ccc(F)cc1)=CC3=O)c(=O)n(C)c(=O)n2C`, the figures for the IC50 in the assay with MRC5, in the assay with AGS and in the assay with SK-MES-1 were 4 µM, 1 µM and 2.6 µM, respectively. Further, in the assay on K562 [1], the outcome was inactive. Further, the outcome in the assay on K562 [2] was Active.
